Data: ChEMBL document CHEMBL1137418, “Neurosteroid analogues. 11. Alternative ring system scaffolds: gamma-aminobutyric acid receptor modulation and anesthetic actions of benz[f]indenes” (J Med Chem, 2006)
Activity calls are given as the source filed them. No cut-off for these calls is given here.

What was measured:
[1] = target: GABA-A receptor; anion channel; assay: Displacement of [35S]TBPS from GABA-A receptor in rat brain membrane; assay type: cell membranes
Outline: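 Rat brain membranes were used to measure noncompetitive displacement of [35S]-TBPS from the picrotoxin site of GABAA receptors. Hill slopes were also derived. Results come from duplicate experiments run in triplicate, with error as SEM.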

Xenopus laevis [2] = species: Xenopus laevis; assay: Loss of righting reflex in Xenopus laevis tadpole; assay type: functional
Outline: (§1)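 Xenopus tadpoles were scored for loss of righting response and, separately, loss of swimming response. N = 10 animals were tested at each of five or more concentrations, and error is given as SEM.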

[3] = target: T1, GABA-A receptor; alpha-1/beta-2/gamma-2 (Rattus norvegicus) (UniProt P18508+P62813+P63138); assay: Activity at rat GABA-Aalpha1 receptor plus beta-2-gamma-2L expressed in Xenopus laevis oocyte assessed as ratio of GABA-mediated current in presence to absence of compound at 0.1 uM; assay type: functional
[4] = target: T1, GABA-A receptor; alpha-1/beta-2/gamma-2 (Rattus norvegicus); assay: Activity at rat GABA-Aalpha1 receptor plus beta2gamma2L expressed in Xenopus laevis oocyte assessed as ratio of GABA-mediated current in presence to absence of compound at 1 uM; assay type: functional
[5] = target: T1, GABA-A receptor; alpha-1/beta-2/gamma-2 (Rattus norvegicus); assay: Activity at rat GABA-Aalpha1 receptor plus beta-2-gamma-2L expressed in Xenopus laevis oocyte assessed as ratio of GABA-mediated current in presence to absence of compound at 10 uM; assay type: functional
[6] = target: T1, GABA-A receptor; alpha-1/beta-2/gamma-2 (Rattus norvegicus); assay: Activity at rat GABA-Aalpha1 receptor plus beta-2-gamma-2L expressed in Xenopus laevis oocyte assessed as ratio of current evoked by compound alone in absence of GABA to current evoked by 2 uM GABA at 10 uM
Xenopus laevis [7] = species: Xenopus laevis; assay: Loss of swimming reflex in Xenopus laevis tadpole; assay type: functional; outline: as §1
Xenopus laevis [8] = species: Xenopus laevis; assay: Loss of swimming reflex in Xenopus laevis tadpole at 10 uM; assay type: functional, organism-based
Xenopus laevis [9] = species: Xenopus laevis; assay: Loss of righting reflex in Xenopus laevis tadpole at 10 uM; assay type: functional, organism-based

Row | SMILES | IC50 [1] [µM] | ED50 (Xenopus laevis [2]) [µM] | Ratio [3] | Ratio [4] | Ratio [5] | Ratio [6] | ED50 (Xenopus laevis [7]) [µM] | Activity (Xenopus laevis [8]) | Activity (Xenopus laevis [9])
1 | C[C@]12CC[C@@H](O)C[C@H]1CC[C@@H]1[C@@H]2CC[C@]2(C)[C@@H](C#N)CC[C@@H]12 | 0.072 | 0.08 | 2.02 | 10.4 | 20.6 | 0.09 | 0.36 | – | –
2 | CC(=O)[C@H]1CC[C@H]2[C@@H]3CC[C@@H](CCO)C[C@H]3CC[C@]12C | 1.17 | 1.09 | 0.91 | 0.96 | 3.63 | 0.14 | 3.15 | – | –
3 | C[C@]12CC[C@@H]3C[C@H](CCO)CC[C@H]3[C@@H]1CCC2=O | 4.17 | 16.4 | 0.99 | 1.03 | 1.05 | 0.03 | – | inactive | –
4 | C[C@]12CC[C@@H]3C[C@@H](CCO)CC[C@H]3[C@@H]1CC[C@@H]2C#N | 0.13 | 0.14 | 1.45 | 3.65 | 7.42 | 0.01 | 1.73 | – | –
5 | C[C@]12CC[C@@H]3C[C@@H](CCO)CC[C@H]3[C@@H]1CCC2=O | 5.42 | 8.1 | 0.95 | 1.22 | 2.11 | -0.16 | – | inactive | –
6 | C[C@]12CC[C@@H]3C[C@H](CCO)CC[C@H]3[C@@H]1CC[C@@H]2C#N | 0.58 | 0.79 | 1.29 | 2.33 | 12.2 | 0.54 | 5.5 | – | –
7 | CC(=O)[C@H]1CC[C@H]2[C@@H]3CC[C@H](CCO)C[C@H]3CC[C@]12C | 0.13 | 1.04 | 1.27 | 3.79 | 9.35 | 0.13 | 2.84 | – | –
8 | C[C@]12CC[C@@H](O)C[C@@H]1CC[C@@H]1[C@@H]2CC[C@]2(C)[C@@H](C#N)CC[C@@H]12 | 0.05 | 0.07 | 1.44 | 5.65 | 8.28 | 0.66 | 0.71 | – | –
9 | CC(=O)[C@H]1CC[C@H]2CC3C[C@H](CCO)CC[C@@H]3C[C@@]21C (single isomer, unassigned) | – | >10 | – | – | – | – | – | inactive | –
10 | CC(=O)[C@H]1CC[C@H]2CC3C[C@@H](CCO)CC[C@@H]3C[C@@]21C (single isomer, unassigned) | 2.05 | 6.63 | – | – | – | – | 17.3 | – | –
11 | C[C@]12C[C@H]3CC[C@H](CCO)CC3C[C@@H]1CCC2=O (single isomer, unassigned; 1a) [listing 1 of 2 here] | 5.01 | 4.01 | – | – | – | – | – | – | –
12 | C[C@]12C[C@H]3CC[C@H](CCO)CC3C[C@@H]1CCC2=O (single isomer, unassigned; 1a) [listing 2 of 2 here] | – | – | 1 | 1 | 2.42 | -0.02 | – | inactive | –
13 | C[C@]12C[C@H]3CC[C@@H](CCO)CC3C[C@@H]1CCC2=O (single isomer, unassigned; 1b) [listing 1 of 2 here] | 3.92 | – | – | – | – | – | – | – | –
14 | C[C@]12C[C@H]3CC[C@@H](CCO)CC3C[C@@H]1CCC2=O (single isomer, unassigned; 1b) [listing 2 of 2 here] | – | – | 0.9 | 1.08 | 3.54 | -0.02 | – | inactive | inactive
15 | C[C@]12C[C@H]3CC[C@@H](CCO)CC3C[C@@H]1CCC2=O (single isomer, unassigned; 1c) [listing 1 of 2 here] | > 30 | – | – | – | – | – | – | – | –
16 | C[C@]12C[C@H]3CC[C@@H](CCO)CC3C[C@@H]1CCC2=O (single isomer, unassigned; 1c) [listing 2 of 2 here] | – | – | 0.93 | 0.9 | 1.02 | -0.01 | – | inactive | inactive
17 | C[C@]12C[C@H]3CC[C@H](CCO)CC3C[C@@H]1CCC2=O (single isomer, unassigned; 1d) [listing 1 of 2 here] | > 10 | 10 | – | – | – | – | – | – | –
18 | C[C@]12C[C@H]3CC[C@H](CCO)CC3C[C@@H]1CCC2=O (single isomer, unassigned; 1d) [listing 2 of 2 here] | – | – | 1.02 | 1.04 | 1.21 | -0.05 | – | inactive | –
19 | C[C@]12C[C@H]3CC[C@H](CCO)CC3C[C@@H]1CC[C@@H]2C#N (single isomer, unassigned; 2a) [listing 1 of 2 here] | 1.22 | 4.78 | – | – | – | – | 17.3 | – | –
20 | C[C@]12C[C@H]3CC[C@H](CCO)CC3C[C@@H]1CC[C@@H]2C#N (single isomer, unassigned; 2a) [listing 2 of 2 here] | – | – | 1.02 | 1.29 | 3.9 | 0 | – | – | –
21 | C[C@]12C[C@H]3CC[C@@H](CCO)CC3C[C@@H]1CC[C@@H]2C#N (single isomer, unassigned; 2b) [listing 1 of 2 here] | 0.52 | 2.88 | – | – | – | – | 5.48 | – | –
22 | C[C@]12C[C@H]3CC[C@@H](CCO)CC3C[C@@H]1CC[C@@H]2C#N (single isomer, unassigned; 2b) [listing 2 of 2 here] | – | – | 1.02 | 2.11 | 7.21 | 0.01 | – | – | –
23 | C[C@]12C[C@H]3CC[C@@H](CCO)CC3C[C@@H]1CC[C@@H]2C#N (single isomer, unassigned; 2c) [listing 1 of 2 here] | 1.98 | 3 | – | – | – | – | – | – | –
24 | C[C@]12C[C@H]3CC[C@@H](CCO)CC3C[C@@H]1CC[C@@H]2C#N (single isomer, unassigned; 2c) [listing 2 of 2 here] | – | – | 1.01 | 1.14 | 3.23 | -0.01 | – | inactive | –
25 | C[C@]12C[C@H]3CC[C@H](CCO)CC3C[C@@H]1CC[C@@H]2C#N (single isomer, unassigned; 2d) [listing 1 of 2 here] | 1.9 | 5.12 | – | – | – | – | 17.3 | – | –
26 | C[C@]12C[C@H]3CC[C@H](CCO)CC3C[C@@H]1CC[C@@H]2C#N (single isomer, unassigned; 2d) [listing 2 of 2 here] | – | – | 0.98 | 1.03 | 2.17 | 0.01 | – | – | –
27 | C[C@]12CC[C@@H](O)C[C@@H]1CC[C@@H]1[C@@H]2CC[C@]2(C)C(=O)CC[C@@H]12 [ANDROSTERONE] | 0.41 | 3.38 | 0.97 | 1.41 | 5.44 | 0.02 | – | inactive | –
28 | CC(=O)[C@H]1CC[C@H]2[C@@H]3CC[C@H]4C[C@H](O)CC[C@]4(C)[C@H]3CC[C@]12C [BREXANOLONE] | – | 0.42 | 1.26 | 3.89 | 9.65 | 0.37 | 5.5 | – | –
29 | CC(=O)[C@H]1CC[C@H]2[C@@H]3CC[C@@H]4C[C@H](O)CC[C@]4(C)[C@H]3CC[C@]12C [ELTANOLONE] | – | 0.06 | 1.2 | 2.82 | 9.77 | 0.06 | 0.3 | – | –
30 | C[C@]12CC[C@@H](O)C[C@H]1CC[C@@H]1[C@@H]2CC[C@]2(C)C(=O)CC[C@@H]12 [ETIOCHOLANOLONE] | 4.14 | >10 | 0.89 | 0.87 | 1.39 | 0 | – | inactive | –
